ChEMBL document CHEMBL4813982, “Novel pyrazolo[4,3-d]pyrimidine microtubule targeting agents (MTAs): Synthesis, structure-activity relationship, in vitro and in vivo evaluation as antitumor agents” (Bioorg Med Chem Lett, 2021)

Columns and labels:
Tubulin (Homo sapiens) [1] = target: T1, Tubulin (Homo sapiens) (UniProt P68371+Q9H4B7+P0DPH7+P68366+Q13509+Q71U36+P04350+Q3ZCM7+P07437+P68363+Q9BQE3+Q6PEY2+Q13885+Q9BVA1+Q9BUF5); test: Inhibition of [3H]colchicine binding to tubulin (unknown origin) at 0.5 uM relative to control; format: protein-complex assay
Tubulin (Homo sapiens) [2] = target: T1, Tubulin (Homo sapiens); test: Inhibition of [3H]colchicine binding to tubulin (unknown origin) at 5 uM relative to control; format: protein-complex assay
NCI/ADR-RES = test: Antiproliferative activity against human NCI/ADR-RES cells overexpressing Pgp; format: functional, cell-based
OVCAR-8 = test: Antiproliferative activity against human OVCAR-8 cells; format: functional, cell-based
[3] = Resistance ratio of IC50 for antiproliferative activity against human NCI/ADR-RES cells expressing Pgp to IC50 for antiproliferative activity against human OVCAR-8 cells; format: functional
Procedure, shortened: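 Resistance ratio: IC50 in Pgp-overexpressing NCI/ADR-RES cells divided by IC50 in parental OVCAR-8 cells.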

Tubulin = test: Inhibition of tubulin assembly (unknown origin); format: protein-complex assay, Homo sapiens

| SMILES | inhibition (Tubulin (Homo sapiens) [1]) [%] | inhibition (Tubulin (Homo sapiens) [2]) [%] | IC50 (NCI/ADR-RES) [nM] | IC50 (OVCAR-8) [nM] | Ratio IC50 [3] | IC50 (Tubulin) [nM] |
| --- | --- | --- | --- | --- | --- | --- |
| COc1ccc(N(C)c2nc(C)nc3ccn(C)c23)cc1 | 79 | 99 | – | – | – | – |
| COc1ccc2c(c1)CCCN2c1nc(Cl)nc2cnn(C)c12 | 68 | 94 | 8 | 17 | 0.47 | 420 |
